The values that follow come from the EternaBench riboswitch data.

This data set has as its system MS2 coat protein. The data set can be described thus: apparent Kd, MS2 coat protein; higher = weaker binding; RNA-MaP array; FMN 200 µM where present. Put shortly:
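The apparent Kd is the median of filtered binding-curve fits, one per cluster, to green signal normalised to red-channel RNA signal and control-cluster median Fmax. The clusters were on Illumina sequencing chips, and stalled E. coli RNA polymerase had transcribed the designs on them. Titration used SNAP-549-labelled MS2 coat protein from 0.7 or 1.5 nM, doubling to 3 µM, without and then with constant ligand, in 100 mM Tris-HCl pH 7.5, 80 mM KCl, 4 mM MgCl2, BSA, DTT, yeast tRNA and Tween-20.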

Setting [1] is: designed as: OFF switch for flavin mononucleotide, no ligand.
Setting [2] is: ligand present: flavin mononucleotide, designed as: OFF switch for flavin mononucleotide.
Where [3] appears, read: designed as: ON switch for flavin mononucleotide, no ligand.
Setting [4] is: ligand present: flavin mononucleotide, designed as: ON switch for flavin mononucleotide.

Take “CCGAAUAUGCAGGAUAUCGUAUCGGAGACGAUACGAGAAGGGCAAACAUGAGGAUCACCCAUGUUCCUUAACGG”: the apparent Kd – broadly, the concentration giving half-maximal binding under the conditions of the assay – is, setting by setting: under setting [1], 19.1 nM; under setting [2], 22.5 nM.

Turning to “UGAUAGGACAGAGGAUAUACGGAUAGGAUCUACUAUCUUCCUCAAAUAACAUGAGGAUCACCCAUGUAGAAGGCUGUCCUAUCU”, the “apparent Kd” value is, setting by setting: under setting [1], 126 nM; under setting [2], 887 nM.

As for “GUGCGGGUGCCACAGGAUAUACGUGGAUCGACAUGAGGAUCACCCAUGUAUAUCCUAAUAAUUGCGUAGAAGGGUGGUCAGCCGU”, the “apparent Kd” value by setting is: under setting [3], 845 nM; under setting [4], 149 nM.

For “CGCACUUAGCGAGGAUAUGUUAAACAUGAGGAUCACCCAUGUGAUUUAGUAUCAAUUUUAGUGAAACAGAAGGCGCUUAGUGCG”, the “apparent Kd” value is 17.6 nM under setting [1] and 14.9 nM under setting [2].

As for “UAUAUAUAGUAAGGAUAUGUAUAUAUUUGAUAAACAGAAGGUACUGACAUGAGGAUCACCCAUGUUUUAGUGUGGGCAUGUAGA”, the “apparent Kd” value reads like this: under setting [1], 62.8 nM; under setting [2], 78.6 nM.

Turning to “UGAUCUUACAUGAGGAUCACCCAUGUAGACCAGUAACUAACCAGAAGGCACGUAGAGUAAAACAGUGAGGAUAUGGAUGACAUA”, the “apparent Kd” value by setting is: under setting [3], 6.66 nM; under setting [4], 5.5 nM.

As for “AGUGUCAUCGAGAAGGCCUCAACAUGAGGAUCACCCAUGUUGCAAAAUGGGAGGAUAUCGAAAAUACAGCUACGUUUCGUAGCA”, the “apparent Kd” value came out at 21.9 nM under setting [3] and 5.3 nM under setting [4].

“UGUGUCAUCGAGAAGGCCUCAACAUGAGGAUCACCCAUGUUGUAAUAUGGGAGGAUAUCGAUGAUACAGCUACGUUUCGUAGCU”: the “apparent Kd” value was 19.2 nM under setting [3] and 5.78 nM under setting [4].

Regarding “CUUUCGUGAGGAUAUGUGGCUUCAAUCGUGAGAUCGAGGCUACAGAAGGCACAUGAGGAUCACCCAUGUUCCUC”, the “apparent Kd” value reads like this: under setting [1], 37.9 nM; under setting [2], 388 nM.

As to “GCCUUAUCCGUCAGGAUAUACAUUUUUUAGUUGUUGUAGAAGGGACAUGAGGAUCACCCAUGUACAUUACAUUG”, the “apparent Kd” value under setting [1] is 21.1 nM and the “apparent Kd” value under setting [2] came out at 21.8 nM.

As to “UGCAUGUAGGAGAAGGAGGACUUCAUGAGGAUCACCCAUGUGUUAGGACUUAGGAUAUUUGACGACAUGAGGAUCACCCAUGUG”, the “apparent Kd” value is, setting by setting: under setting [3], 80.1 nM; under setting [4], 71.9 nM.

For “GGCGAACAGGCUAACAUGAGGAUCACCCAUGUGGACUCAUGGUAGGAUAUCGGGAAGGAGGAAACCGAGAAGGGCCGGUGAGCU”, the “apparent Kd” value is 67.7 nM under setting [3] and 26.3 nM under setting [4].

For the sequence “GGAUAUGACAGAGGAUAUACGUGCUAGAGAUACUAGCAAAAUUUCCUCACAUGAGGAUCACCCAUGUAGAAGGCUGUCCUAUCG”, the “apparent Kd” value under setting [1] is 16.3 nM and the “apparent Kd” value under setting [2] is 275 nM.

“ACAUGAGGAUCACCCAUGUAGAAUGGAGAAGGUAGAUACUUGUGACUCACCCAUGUACAUAGGACUAAGGAUAUUCUAAUAAUU”: the “apparent Kd” value was 94.4 nM under setting [3] and 54.2 nM under setting [4].

“AGCGUGGAGACAGGAUAUGAGAAUAGAUAGAAAUCAGAAGGGUCACAUGAGGAUCACCCAUGUAAAGUCUUGAGGAUGAGUGAU”: the “apparent Kd” value under setting [1] was determined as 86.5 nM and the “apparent Kd” value under setting [2] amounted to 208 nM.

For “GUCGGAAACGACAAAAGUAGCAUACGAGAAGGCUGAUCCACGACAUGAGGAUCACCCAUGUACUUAGAGGAUAUUGGAUGCUAC”, the “apparent Kd” value under setting [3] turned out to be 110 nM and the “apparent Kd” value under setting [4] was found to be 26.1 nM.

As to “GCACUGGAUGUAGGAUAUCAGGACGAUAAGUCCUGAGAAGGACAUGAGGAUCACCCAUGUAACUCAAACCAGUGCUAUAAUAUA”, the “apparent Kd” value runs as follows: under setting [1], 16.2 nM; under setting [2], 27.2 nM.

For the sequence “CGCAGACAUUGGACCUGGUAACAUGAGGAUCACCCAUGUAUCAGAAGGUACUUAUAGAGAUUAAGUAAGGAUAUGAAGUUUGUG”, the “apparent Kd” value reads like this: under setting [3], 5.34 nM; under setting [4], 6.55 nM.

Take “GGCAUGUGGGCAGGAUAUAACUCGGUCUCUAGGUUAGAAGGGCCACACAUGAGGAUCACCCAUGUCGACCAGGCAGUCCUCCCU”: the “apparent Kd” value is, setting by setting: under setting [1], 26.2 nM; under setting [2], 60.5 nM.

For the sequence “CUAAAUCAUGUAGGAUAUGCAUGGCGAAGCUACGCAGAAGGACAUGAGGAUCACCCAUGUCUGUCCGACAGCGUACUGUCGGAC”, the “apparent Kd” value was 19.6 nM under setting [1] and 112 nM under setting [2].
